Converted amounts (≈) assume the structure as drawn.
Tests used:
[1] = Selectivity index, ratio of CI50 for human HepG2 cells to MIC100 for Mycobacterium tuberculosis H37Rv 331/88
[2] = test system: Mycobacterium tuberculosis; assay: Antimycobacterial activity against Mycobacterium tuberculosis H37Rv 331/88 after 14 days; format: functional; conditions: H37Rv 331/88, 336 h
Enterococcus sp. [3] = assay: Antibacterial activity against Enterococcus sp. J 14365/08 after 24 hrs by microdilution broth method; format: functional; conditions: J 14365/08, 24 h
Summary of the method: (§1)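 Mueller-Hinton broth microdilution (modified M07-A07), pH 7.4 (±0.2). Compounds dissolved in DMSO, tested at final 500 to 0.49 µmol/L. Inoculum in sterile water matched to 0.5 McFarland. Incubated in the dark, humid atmosphere, 35 °C, read at 24 and 48 h visually and at 540 nm. MIC taken as ≥95% growth reduction (IC95) versus control.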

Klebsiella pneumoniae [4] = assay: Antibacterial activity against Klebsiella pneumoniae D 11750/08 after 48 hrs by microdilution broth method; format: functional; conditions: D 11750/08, 48 h; summary of the method: as §1
Mycobacterium kansasii [5] = assay: Antimycobacterial activity against Mycobacterium kansasii 6509/96 after 21 days; format: functional; conditions: 6509/96, 504 h
Summary of the method: (§2)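 Šula's semisynthetic medium micromethod at 37 °C, read after 7, 14 and 21 days. The 1.0 McFarland suspension was diluted 10^-4. MIC determined. 6509/96 is a clinical isolate.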

Pseudomonas aeruginosa [6] = assay: Antibacterial activity against Pseudomonas aeruginosa CCM 1961 after 24 hrs by microdilution broth method; format: functional; conditions: CCM 1961, 24 h; summary of the method: as §1
[7] = test system: Staphylococcus epidermidis; assay: Antibacterial activity against Staphylococcus epidermidis H 6966/08 after 48 hrs by microdilution broth method; format: functional; conditions: H 6966/08, 48 h; summary of the method: as §1
Candida albicans [8] = assay: Antifungal activity against Candida albicans ATCC 44859 after 48 hrs by microdilution broth method; format: functional; conditions: ATCC 44859, 48 h
Summary of the method: (§3)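 CLSI M27-A3 broth microdilution in RPMI 1640 with glutamine, buffered to pH 7.0 with MOPS; DMSO diluent. Yeast inoculum 5 × 10^3 ± 0.2 CFU/mL. Moulds grown on Sabouraud agar 3–10 days before spore harvest, final inoculum 0.5-5 × 10^4 CFU/mL, checked in a Bürker chamber. Incubated dark, humid, 35 °C, read at 24 and 48 h visually and at 540 nm. MIC taken as ≥80% (yeasts) or ≥50% (filamentous) growth reduction versus control.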

Enterococcus sp. [9] = assay: Antibacterial activity against Enterococcus sp. J 14365/08 after 48 hrs by microdilution broth method; format: functional; conditions: J 14365/08, 48 h; summary of the method: as §1
Nakaseomyces glabratus [10] = assay: Antifungal activity against Candida glabrata 20/I after 48 hrs by microdilution broth method; format: functional; summary of the method: as §3
Lichtheimia corymbifera [11] = assay: Antifungal activity against Absidia corymbifera 272 after 48 hrs by microdilution broth method; format: functional; conditions: Lichtheimia corymbifera, 272, 48 h; summary of the method: as §3
Mycobacterium kansasii [12] = assay: Antimycobacterial activity against Mycobacterium kansasii 235/80 after 14 days; format: functional; conditions: 235/80, 336 h; summary of the method: as §2
Pseudomonas aeruginosa [13] = assay: Antibacterial activity against Pseudomonas aeruginosa CCM 1961 after 48 hrs by microdilution broth method; format: functional; conditions: CCM 1961, 48 h; summary of the method: as §1
Mycobacterium kansasii [14] = assay: Antimycobacterial activity against Mycobacterium kansasii 235/80 after 7 days; format: functional; conditions: 235/80, 168 h; summary of the method: as §2
Pichia kudriavzevii [15] = assay: Antifungal activity against Candida krusei E28 after 48 hrs by microdilution broth method; format: functional; conditions: E28, 48 h; summary of the method: as §3
Pichia kudriavzevii [16] = assay: Antifungal activity against Candida krusei E28 after 24 hrs by microdilution broth method; format: functional; conditions: E28, 24 h; summary of the method: as §3
Klebsiella pneumoniae [17] = assay: Antibacterial activity against Klebsiella pneumoniae D 11750/08 after 24 hrs by microdilution broth method; format: functional; conditions: D 11750/08, 24 h; summary of the method: as §1
HepG2 = assay: Cytotoxicity against human HepG2 cells after 24 hrs […]; format: cell-based; conditions: HepG2, 24 h
Escherichia coli [18] = assay: Antibacterial activity against Escherichia coli CCM4517 after 48 hrs by microdilution broth method; format: functional; conditions: CCM4517, 48 h; summary of the method: as §1
Klebsiella pneumoniae [19] = assay: Antibacterial activity against ESBL-positive Klebsiella pneumoniae J 14368/08 after 24 hrs by microdilution broth method; format: functional; conditions: J 14368/08, 24 h; summary of the method: as §1
Staphylococcus aureus [20] = assay: Antibacterial activity against methicillin-resistant Staphylococcus aureus H 5996/08 after 48 hrs by microdilution broth method; format: functional; conditions: H 5996/08, 48 h
Klebsiella pneumoniae [21] = assay: Antibacterial activity against ESBL-positive Klebsiella pneumoniae J 14368/08 after 48 hrs by microdilution broth method; format: functional; conditions: J 14368/08, 48 h; summary of the method: as §1
Aspergillus fumigatus [22] = assay: Antifungal activity against Aspergillus fumigatus 231 after 48 hrs by microdilution broth method; format: functional; conditions: Aspergillus fumigatus, 231, 48 h; summary of the method: as §3
Staphylococcus aureus [23] = assay: Antibacterial activity against Staphylococcus aureus CCM 4516/08 after 24 hrs by microdilution broth method; format: functional; conditions: CCM 4516/08, 24 h
Mycobacterium kansasii [24] = assay: Antimycobacterial activity against Mycobacterium kansasii 235/80 after 21 days; format: functional; conditions: 235/80, 504 h; summary of the method: as §2
Mycobacterium kansasii [25] = assay: Antimycobacterial activity against Mycobacterium kansasii 6509/96 after 7 days; format: functional; conditions: 6509/96, 168 h; summary of the method: as §2
Escherichia coli [26] = assay: Antibacterial activity against Escherichia coli CCM4517 after 24 hrs by microdilution broth method; format: functional; conditions: CCM4517, 24 h; summary of the method: as §1
Nakaseomyces glabratus [27] = assay: Antifungal activity against Candida glabrata 20/I after 24 hrs by microdilution broth method; format: functional; summary of the method: as §3
Candida tropicalis [28] = assay: Antifungal activity against Candida tropicalis 156 after 48 hrs by microdilution broth method; format: functional; conditions: Candida tropicalis, 156, 48 h; summary of the method: as §3
Trichosporon asahii [29] = assay: Antifungal activity against Trichosporon asahii 1188 after 24 hrs by microdilution broth method; format: functional; conditions: Trichosporon asahii, 1188, 24 h; summary of the method: as §3
Mycobacterium kansasii [30] = assay: Antimycobacterial activity against Mycobacterium kansasii 6509/96 after 14 days; format: functional; conditions: 6509/96, 336 h; summary of the method: as §2
[31] = test system: Trichophyton mentagrophytes; assay: Antifungal activity against Trichophyton mentagrophytes 445 after 48 hrs by microdilution broth method; format: functional; conditions: Trichophyton mentagrophytes, 445, 48 h
Candida albicans [32] = assay: Antifungal activity against Candida albicans ATCC 44859 after 24 hrs by microdilution broth method; format: functional; conditions: ATCC 44859, 24 h; summary of the method: as §3
[33] = test system: Mycobacterium tuberculosis; assay: Antimycobacterial activity against Mycobacterium tuberculosis H37Rv 331/88 after 21 days; format: functional; conditions: H37Rv 331/88, 504 h
Trichosporon asahii [34] = assay: Antifungal activity against Trichosporon asahii 1188 after 48 hrs by microdilution broth method; format: functional; conditions: Trichosporon asahii, 1188, 48 h; summary of the method: as §3
Candida tropicalis [35] = assay: Antifungal activity against Candida tropicalis 156 after 24 hrs by microdilution broth method; format: functional; conditions: Candida tropicalis, 156, 24 h; summary of the method: as §3
Mycobacterium avium [36] = assay: Antimycobacterial activity against Mycobacterium avium 330/80 after 14 days; format: functional; conditions: 330/80, 336 h
Mycobacterium avium [37] = assay: Antimycobacterial activity against Mycobacterium avium 330/80 after 21 days; format: functional; conditions: 330/80, 504 h
Staphylococcus aureus [38] = assay: Antibacterial activity against methicillin-resistant Staphylococcus aureus H 5996/08 after 24 hrs by microdilution broth method; format: functional; conditions: H 5996/08, 24 h
Aspergillus fumigatus [39] = assay: Antifungal activity against Aspergillus fumigatus 231 after 24 hrs by microdilution broth method; format: functional; conditions: Aspergillus fumigatus, 231, 24 h; summary of the method: as §3
[40] = test system: Trichophyton mentagrophytes; assay: Antifungal activity against Trichophyton mentagrophytes 445 after 24 hrs by microdilution broth method; format: functional; conditions: Trichophyton mentagrophytes, 445, 24 h
[41] = test system: Staphylococcus epidermidis; assay: Antibacterial activity against Staphylococcus epidermidis H 6966/08 after 24 hrs by microdilution broth method; format: functional; conditions: H 6966/08, 24 h; summary of the method: as §1
Staphylococcus aureus [42] = assay: Antibacterial activity against Staphylococcus aureus CCM 4516/08 after 48 hrs by microdilution broth method; format: functional; conditions: CCM 4516/08, 48 h
Lichtheimia corymbifera [43] = assay: Antifungal activity against Absidia corymbifera 272 after 24 hrs by microdilution broth method; format: functional; conditions: Lichtheimia corymbifera, 272, 24 h; summary of the method: as §3

In the case of O=C(Nc1cc(C(F)(F)F)cc(C(F)(F)F)c1)c1ccc([N+](=O)[O-])cc1O, the “Selectivity Index” value [1] is reported as 0.55, the MIC [2] is reported as 4 µM (≈ 1.58 µg/mL) and the MIC (Enterococcus sp. [3]) is reported as 62.5 µM (≈ 24.6 µg/mL). It also gave an MIC (Klebsiella pneumoniae [4]) of over 500 µM, an MIC (Mycobacterium kansasii [5]) of 16 µM (≈ 6.31 µg/mL) and an MIC (Pseudomonas aeruginosa [6]) of over 500 µM. It also gave an MIC [7] of 1.95 µM (≈ 0.769 µg/mL), an MIC (Candida albicans [8]) of over 500 µM and an MIC (Enterococcus sp. [9]) of 125 µM (≈ 49.3 µg/mL). The MIC (Nakaseomyces glabratus [10]) was over 500 µM, the MIC (Lichtheimia corymbifera [11]) was over 500 µM and the MIC (Mycobacterium kansasii [12]) was 16 µM (≈ 6.31 µg/mL). The MIC (Pseudomonas aeruginosa [13]) was over 500 µM, the MIC (Mycobacterium kansasii [14]) was 8 µM (≈ 3.15 µg/mL) and the MIC (Pichia kudriavzevii [15]) was over 500 µM. The MIC (Pichia kudriavzevii [16]) was over 500 µM, the MIC (Klebsiella pneumoniae [17]) was over 500 µM and the IC50 (HepG2) was 4.4 µM. The MIC (Escherichia coli [18]) was over 500 µM, the MIC (Klebsiella pneumoniae [19]) was over 500 µM and the MIC (Staphylococcus aureus [20]) was 0.98 µM (≈ 0.386 µg/mL). It also gave an MIC (Klebsiella pneumoniae [21]) of over 500 µM, an MIC (Aspergillus fumigatus [22]) of over 500 µM and an MIC (Staphylococcus aureus [23]) of 1.95 µM (≈ 0.769 µg/mL). The MIC (Mycobacterium kansasii [24]) was 16 µM (≈ 6.31 µg/mL), the MIC (Mycobacterium kansasii [25]) was 16 µM (≈ 6.31 µg/mL) and the MIC (Escherichia coli [26]) was over 500 µM. It also gave an MIC (Nakaseomyces glabratus [27]) of over 500 µM, an MIC (Candida tropicalis [28]) of over 500 µM and an MIC (Trichosporon asahii [29]) of over 500 µM. It also gave an MIC (Mycobacterium kansasii [30]) of 16 µM (≈ 6.31 µg/mL), an MIC [31] of over 500 µM and an MIC (Candida albicans [32]) of over 500 µM. It also gave an MIC [33] of 8 µM (≈ 3.15 µg/mL), an MIC (Trichosporon asahii [34]) of over 500 µM and an MIC (Candida tropicalis [35]) of over 500 µM. For the same compound, the MIC (Mycobacterium avium [36]) was 32 µM (≈ 12.6 µg/mL), the MIC (Mycobacterium avium [37]) was 32 µM (≈ 12.6 µg/mL) and the MIC (Staphylococcus aureus [38]) was 0.98 µM (≈ 0.386 µg/mL). The MIC (Aspergillus fumigatus [39]) was over 500 µM, the MIC [40] was over 500 µM and the MIC [41] was 1.95 µM (≈ 0.769 µg/mL). It also gave an MIC (Staphylococcus aureus [42]) of 1.95 µM (≈ 0.769 µg/mL) and an MIC (Lichtheimia corymbifera [43]) of over 500 µM.

Reference: ChEMBL document CHEMBL3627671, “Novel derivatives of nitro-substituted salicylic acids: Synthesis, antimicrobial activity and cytotoxicity” (Bioorg Med Chem, 2015)
